Source: paper PMC9054070 (RSC Advances, 2020)
“And” between values parts separate entries of the source, which are not always exact repeats. Equal entries are not always repeated. Where two headings read alike, the source gives them in different places.

How the values were obtained:
[1] = system: MCF-7 cell line; assay: Cytotoxic screening using MTT assay, MCF-7; format: cell-based
Procedure, shortened: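 MTT cytotoxicity read-out on MCF-7 cells; IC50 from a sigmoidal log-concentration curve; 5-fluorouracil run alongside as reference drug.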

[2] = system: HepG2 cell line; assay: Cytotoxic screening using MTT assay, HepG2; format: cell-based; conditions: Homo sapiens, HepG2, 48 h, read-out: IC50 (μM) HepG2
[3] = system: normal cell line GMSC; assay: Cytotoxic screening using MTT assay, normal cell line GMSC; format: cell-based; conditions: read-out: IC50 (μM) GMSC
[4] = system: Ehrlich Ascites Carcinoma (EAC); assay: In vivo anti-tumor activity in EAC-bearing mice; conditions: for percentage MST ratio (T/C%) / percentage increase in life span (ILS%): compared to EAC control; for percentage cell growth inhibition (CGI%) / tumor volume / total tumor cell count / packed cell volume (PCV%): day 18; for tumor volume: EAC control 19.5 mL; for total tumor cell count: EAC control 19.9; for packed cell volume (PCV%): EAC control 36.72%
[5] = Homo sapiens, MCF7, 48 h, read-out: IC50 (μM) MCF-7, MTT assay, 48 h treatment
[6] = read-out: IC50 (μM) MCF-7, MTT assay, 48 h treatment

Row | Compound | IC50 [1, 5] [µM] | IC50 [2] [µM] | IC50 ([3]; 48 h) [µM] | further results
1 | C=CCn1c2ccccc2c2cn[nH]c(=O)c21 [Compound 5, 5-Allyl-3,5-dihydro-4H-pyridazino[4,5-b]indol-4-one] | > 50 | > 50 | > 50 | 
2 | CCOC(=O)Cn1c2ccccc2c2cn[nH]c(=O)c21 [Compound 10, Ethyl 2-(4-oxo-3,4-dihydro-5H-pyridazino[4,5-b]indol-5-yl)acetate] | 12.4 | 36.7 | > 50 | 
3 | O=c1[nH]ncc2c3ccccc3n(Cc3ccccc3)c12 [Compound 6, 5-Benzyl-3,5-dihydro-4H-pyridazino[4,5-b]indol-4-one] | 29.5 |  | > 50 | 
4 | O=c1c2c(cnn1Cc1ccccc1)c1ccccc1n2Cc1ccccc1 [Compound 9, 3,5-Dibenzyl-3,5-dihydro-4H-pyridazino[4,5-b]indol-4-one] | > 50 |  |  | 
5 | O=c1[nH]ncc2c1[nH]c1ccccc12 [Compound 2, 3,5-Dihydro-4H-pyridazino[4,5-b]indol-4-one] | 9.43 | 22.8 |  | 
6 | O=c1[nH]cc(F)c(=O)[nH]1 [Compound 5-FU, reference compound] |  |  |  | IC50 [1, 6]: 6.98 µM; IC50 ([3]; MTT assay, 48 h treatment, normal cell line): > 50 µM; percentage MST ratio (T/C%) ([4]; EAC-bearing mice): 166%; percentage increase in life span (ILS%) ([4]; EAC-bearing mice): 66%; percentage cell growth inhibition (CGI%) ([4]; ascetic peritoneal fluid): 38.67%; tumor volume ([4]; ascetic peritoneal fluid): 12.6 mL; total tumor cell count ([4]; ascetic peritoneal fluid): 12.2 × 10^7 cells per mL; packed cell volume (PCV%) ([4]; ascetic peritoneal fluid): 23.78%
7 | NNC(=O)Cn1c2ccccc2c2cn[nH]c(=O)c21 [Compound 12, 2-(4-Oxo-3,4-dihydro-5H-pyridazino[4,5-b]indol-5-yl)acetohydrazide] | 4.24 | 12.8 | > 50 | IC50 [1, 6]: 4.25 µM; percentage MST ratio (T/C%) ([4]; EAC-bearing mice): 172%; percentage increase in life span (ILS%) ([4]; EAC-bearing mice): 72%; percentage increase in body weight (IBW%) ([4]; EAC-bearing mice, untreated EAC control 43.65%): 19.27% and 15.56%; percentage cell growth inhibition (CGI%) ([4]; ascetic peritoneal fluid): 50.74%; percentage of viable cells ([4]; ascetic peritoneal fluid, day 18, trypan blue exclusion, EAC control 91.9%): 59.6%; tumor volume ([4]; ascetic peritoneal fluid): 11.9 mL; total tumor cell count ([4]; ascetic peritoneal fluid): 9.8 × 10^7 cells per mL; packed cell volume (PCV%) ([4]; ascetic peritoneal fluid): 19.32%
8 | C=CCn1ncc2c3ccccc3n(CC=C)c2c1=O [Compound 8, 3,5-Diallyl-3,5-dihydro-4H-pyridazino[4,5-b]indol-4-one] | 17 |  |  | 
9 | CCOC(=O)Cn1ncc2c3ccccc3n(CC(=O)OCC)c2c1=O [Compound 11, Diethyl 2,2′-(4-oxo-3H-pyridazino[4,5-b]indole-3,5(4H)-diyl)diacetate] | 9.07 | 18.8 | > 50 | 
10 | N#CCCn1ncc2c3ccccc3n(CCC#N)c2c1=O [Compound 3, 3,3′-(4-oxo-3H-pyridazino[4,5-b]indole-3,5(4H)-diyl)dipropanenitrile] |  | > 50 |  | 
